An excerpt weighted towards active compounds, which were near 2.6% of everything screened.
SENP8 block-1 = inhibitors of human SENP8 protease. inhibition, % at 20 µM. recombinant SENP8, Nedd8 substrate fluorescence. AID 602440. 360,000 compounds, 0.64% hits; in the data active = inhibition mostly above about 40%, no sharp cut-off; inactive = mostly below about 27%
SENP8 block-2 = SENP8 protease inhibition | Q96LD8 | purified SENP8, Z-RLRGG-aminoluciferin cleavage, luminescence | inhibition, % at 10 µM | 330,000 compounds, 1.2% hits | AID 2540; in the data active = inhibition above about 50%
SENP1 FRET inh = blocks the human SENP1 SUMO protease catalytic domain; Q9P0U3; recombinant SENP1 catalytic domain, CyPet-SUMO1-YPet FRET cleavage; inhibition, % at 10 µM; 360,000 compounds, 0.21% hits; AID 624204;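 active = inhibition at least 30% at 10 µM, raw YFP signal under a set limit, fluorescence ratio 0.5 to 1.5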;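 note: 0% = enzyme with DMSO and 100% = no enzyme wells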
Target sequence (Q9P0U3 419-644 limits assumed): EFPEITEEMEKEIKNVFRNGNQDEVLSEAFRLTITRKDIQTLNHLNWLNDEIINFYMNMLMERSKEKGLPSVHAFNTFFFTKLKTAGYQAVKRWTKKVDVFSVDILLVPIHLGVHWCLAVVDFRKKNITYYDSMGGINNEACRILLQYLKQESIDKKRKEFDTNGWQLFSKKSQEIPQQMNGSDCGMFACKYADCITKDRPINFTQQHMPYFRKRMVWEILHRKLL
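Assay system: hSENP1 catalytic domain, recombinant. Amount: SENP1 enzyme, 20 pM final. Schedule: 50 min reaction, RT, dark. Technique: FRET, CFP and YFP emission. Control set: no-enzyme wells low, DMSO-plus-enzyme wells high control.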
UCH37 inh = human UCH37 deubiquitinating enzyme inhibition | inhibition, % (no concentration beside the values) | 330,000 compounds, 0.33% hits | purified proteasome/UCH37, Ub-AMC cleavage fluorescence;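 active = mean inhibition over replicate wells above about 20%, limit read from the data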;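 note: 0% = compound-free wells with enzyme and 100% = wells lacking proteasome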
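System: Proteasome-associated human UCH37 deubiquitinase; Input: 0.15 nM proteasome in added enzyme buffer; Also added: Ub-AMC substrate from 1 µM stock; Incubation: 30 min compound-proteasome preincubation then 25 min substrate reaction, room temperature; Detection: fluorescence, ex 355 nm, em 460 nm; Read-out: % inhibition of Ub-AMC cleavage fluorescence; Benchmarks: no-proteasome and no-compound wells.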
SENP7 block = inhibitors of human SENP7 protease; inhibition, % at 5 µM; recombinant SENP7, Z-RLRGG-aminoluciferin luminescence, 40 min; AID 434973; 330,000 compounds, 1.5% hits; Q9BQF6;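 active = inhibition above about 50% at the single test dose, limit read from the data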;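 note: plate controls were DMSO with enzyme for no effect and no enzyme buffer wells for full effect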
SENP6 inh = SENP6 protease inhibition; Q9GZR1; Recombinant SENP6 catalytic domain, aminoluciferin luminescence; inhibition, % at 10 µM; 330,000 compounds, 1.8% hits; AID 2599;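 active = inhibition above about 50% at the single tested dose, limit read from the data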;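 note: plate controls were DMSO wells with enzyme for no effect and DMSO wells lacking enzyme for full effect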
Target sequence (Q9GZR1 628-1112 limits assumed): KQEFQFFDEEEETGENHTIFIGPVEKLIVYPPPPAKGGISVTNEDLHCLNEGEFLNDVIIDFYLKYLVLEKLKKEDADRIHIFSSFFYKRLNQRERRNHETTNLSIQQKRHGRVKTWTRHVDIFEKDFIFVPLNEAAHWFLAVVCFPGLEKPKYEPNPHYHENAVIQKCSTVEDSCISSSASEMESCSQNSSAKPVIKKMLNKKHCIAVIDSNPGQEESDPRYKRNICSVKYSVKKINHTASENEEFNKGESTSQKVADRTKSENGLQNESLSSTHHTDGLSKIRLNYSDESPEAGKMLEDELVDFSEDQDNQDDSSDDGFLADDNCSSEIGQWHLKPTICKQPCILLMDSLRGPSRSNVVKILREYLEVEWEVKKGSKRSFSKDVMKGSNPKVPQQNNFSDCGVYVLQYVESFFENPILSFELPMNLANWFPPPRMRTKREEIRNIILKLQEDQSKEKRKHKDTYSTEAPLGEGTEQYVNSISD
SENP8 confirm = human SENP8 inhibition, confirmed; 6,200 compounds, 40% hits; shares compounds with SENP7 block; AID 488912; Recombinant SENP8, Z-RLRGG-aminoluciferin luminescence, 60 min; inhibition, % at 12.5 µM;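 active = mean inhibition across replicates above about 50%, limit read from the data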
SENP6 conf = confirmation of human SENP6 protease inhibitors. shares compounds with SENP7 block. recombinant SENP6, Z-RLRGG-aminoluciferin luminescence. inhibition, % at 12.5 µM. 6,200 compounds, 58% hits. AID 488915
SENP7 conf = confirmation of human SENP7 protease inhibitors; shares compounds with SENP7 block; recombinant SENP7, Z-RLRGG-aminoluciferin luminescence, 40 min; inhibition, % at 12.5 µM; 6,200 compounds, 69% hits
Casp3 SENP sel = selectivity test for SENP inhibitors: human caspase-3 inhibition. shares compounds with SENP7 block. purified caspase-3, Z-DEVD-aminoluciferin luminescence, 60 min. inhibition, % at 12.5 µM. 6,200 compounds, 60% hits. AID 488918;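 active = mean inhibition above about 50%, limit read from the data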;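 note: plate controls were enzyme with DMSO for no effect and wells without caspase-3 for full effect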
SENP luc ctr = interferes with luciferase luminescence in SENP counter-screen; inhibition, % at 12.5 µM; AID 488919; Pre-incubated SENP8/Z-RLRGG-aminoluciferin, luciferase luminescence interference; shares compounds with SENP7 block; 6,200 compounds, 39% hits;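 active = mean inhibition above about 50% when retested at one dose, limit read from the data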;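 note: plate controls were DMSO wells with completed reaction for no effect and substrate without enzyme for full effect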
Starred values were filed as active, the others as inactive; i = inactive; x = not tested or not shown.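 Rule for the calls, unless noted: active = mean inhibition above about 50% in the one-dose retest (limit read from the data); inactive = the rest.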

SMILES	SENP8 block-1	SENP8 block-2	SENP1 FRET inh	UCH37 inh	SENP7 block	SENP6 inh	SENP8 confirm	SENP6 conf	SENP7 conf	Casp3 SENP sel	SENP luc ctr
O=C1/C(=C\c2ccncc2)CCc2ccccc21	3.5	14.3	3.6	2.1	60.4*	57.3*	76.0*	47.6	26.0	6.4	90.9*
O=C(O/N=C/C1=C(Cl)c2ccccc2CC1)c1ccc(F)cc1	-2.5	-10.6	3.6	x	64.0*	-14.9	10.2	12.6	17.0	30.9	1.7
Nc1c(C(=O)Nc2cccc(C(=O)O)c2)sc2nc3c(cc12)CCCC3	-293.9	46.7	-24.8	x	25.0	71.3*	73.8*	68.0*	88.4*	17.8	43.1
Clc1ccc(OCc2cn3ccccc3n2)c2ncccc12	-60.3	-0.8	-2.4	-0.1	0.5	-7.8	x	x	x	x	x
Cn1c(=O)c(C(=O)Nc2ccccc2S(N)(=O)=O)c(O)c2ccccc21	-57.2	-0.3	3.6	2.6	-3.2	-8.9	x	x	x	x	x
Cc1cc(C(=O)Nc2nc3c(s2)CCCC3)no1	9.8	18.6	2.5	5.4	56.3*	62.9*	45.5	41.8	79.6*	75.3*	54.5*
O=C(NCc1ccccc1)c1nc2ccccc2s1	13.6	-4.3	2.3	0.8	8.6	8.4	x	x	x	x	x
O=C(O)CN1C(=O)/C(=C\c2cc(Br)ccc2OCc2ccccc2Cl)SC1=S	-3.4	11.6	6.4	14.6	5.1	11.9	x	x	x	x	x
CCOC(=O)N1CCN(c2ccc(Cl)cc2)CC1	5.0	-6.4	-0.7	3.8	6.1	-23.3	x	x	x	x	x
Cc1ccc(/C=N/N=C/c2ccc(C)s2)s1	22.1	40.9	0.8	x	63.3*	76.6*	42.5	59.9*	81.7*	29.1	45.8
CCCCCCCCCS(=O)(=O)NN=Cc1cccc([N+](=O)[O-])c1	x	x	x	0.8	x	x	x	x	x	x	x
O=C(Nc1ccc(CN2CCCCC2)cc1)Nc1ccccc1Cl	17.5	-8.9	0.8	1.5	8.8	2.3	x	x	x	x	x
Cc1ccc(-c2c(C(=O)NN=CC3CC=CCC3)nnn2-c2nonc2N)cc1 (stereo not drawn)	x	x	x	2.4	x	x	x	x	x	x	x
O=C(Nc1cccc(-c2ccc(N3CCCCC3)nn2)c1)C(F)(F)F	-20.8	34.3	1.7	-0.3	5.9	33.9	x	x	x	x	x
O=[N+]([O-])c1ccc(N=NNc2ccccc2)cc1	-7.4	29.4	1.3	5.3	39.8	59.3*	47.5	48.6	75.4*	16.8	25.2
O=[N+]([O-])c1cc(S(=O)(=O)Nc2cccc(Cl)c2)ccc1NN=Cc1ccc(N2CCOCC2)cc1	x	x	x	11.6	x	x	x	x	x	x	x
CN(C)c1ccc(/C=C(\NC(=O)c2ccccc2)C(=O)N/N=C/c2ccc(C(=O)O)cc2)cc1	-218.6	-1.2	-24.4	x	-5.3	6.5	x	x	x	x	x
O=C(OCC(=O)c1cccs1)c1ccccc1	14.1	71.8*	2.2	2.9	85.9*	13.0	85.1*	85.7*	97.1*	91.2*	86.0*
CCCOC(=O)/C(=C\c1ccc([N+](=O)[O-])o1)NC(=O)c1ccccc1	35.4	-15.3	0.7	3.9	-10.9	-20.7	x	x	x	x	x
C=C(C)c1sc(-c2ccc(Cl)cc2)nc1C	-254.7	49.7	2.7	-0.4	39.4	70.1*	-6.8	40.6	85.4*	33.1	3.7
Cc1ccc(C(=O)Nc2ccccc2C(=O)O)cc1S(=O)(=O)NC1CCCCC1	5.1	1.3	4.9	4.4	-7.8	14.5	x	x	x	x	x
CCC1(c2ccc(F)cc2)NC(=O)N(CC(=O)Nc2ccc(-c3nc4ccc(C)cc4s3)cc2)C1=O (stereo not drawn)	-265.7	-11.7	-74.5	-5.3	-1.3	58.2*	2.8	-3.4	13.9	17.5	17.3
Nc1nnn(CC(=O)NN=Cc2ccccc2)n1	x	x	x	4.4	x	x	x	x	x	x	x
CCc1ccc(/C=C2\SC(=S)N(CCCC(=O)Nc3ccc(C(=O)O)cc3)C2=O)cc1	19.2	94.2*	4.6	x	82.9*	91.8*	92.7*	97.0*	98.0*	77.2*	54.8*
O=C(COC(=O)c1cccc(S(=O)(=O)N2CCc3ccccc3C2)c1)NCc1ccco1	27.6	6.7	-1.0	-0.7	9.3	1.3	x	x	x	x	x
SMILES	SENP8 block-1	SENP8 block-2	SENP1 FRET inh	UCH37 inh	SENP7 block	SENP6 inh	SENP8 confirm	SENP6 conf	SENP7 conf	Casp3 SENP sel	SENP luc ctr
O=C(c1ccccc1)c1cc2ccccc2o1	26.3	50.8*	-3.3	6.1	65.5*	74.3*	7.8	58.1*	82.5*	52.9*	15.9
Oc1ccccc1-c1cc(-c2ccc3c(c2)OCCO3)n[nH]1	11.5	94.6*	-1.8	6.0	1.4	97.3*	97.3*	99.1*	102.6*	91.7*	68.3*
CC(=NNC(=O)CNC(=O)c1cccnc1)c1cccc(O)c1	x	x	x	0.0	x	x	x	x	x	x	x
Cc1occc1C(=O)N/N=C/C=C/c1ccc(N(C)C)cc1	-386.2	38.9	-28.6	x	46.0	49.7	x	x	x	x	x
Cc1ccc(S(=O)(=O)Cc2ccc(C(=O)OCc3ccccc3)cc2)cc1	11.5	5.9	2.2	2.3	0.2	-13.3	x	x	x	x	x
Oc1ccc(C=Nc2cccc3ncccc23)c(O)c1	22.9	44.1	-35.3	5.2	46.1	91.2*	11.7	17.3	0.8	3.9	2.0
O=C(/C=C/c1c[nH]c2ccccc12)c1ccccc1	-265.1	-0.6	-26.0	-7.7	-4.9	24.6	x	x	x	x	x
C/C(=N\OC(=O)c1ccccc1F)c1nccs1	15.6	-5.7	0.5	x	78.8*	79.4*	60.1*	52.9*	91.6*	5.9	33.3
Cc1ccc(Nc2ncnc3c2oc2ccccc23)cc1	-283.4	34.8	1.5	-6.1	33.3	66.3*	-7.4	23.0	74.1*	27.7	8.6
O=c1cc(Cl)[nH]c(=O)n1CCNc1ncc(C(F)(F)F)cc1Cl	-39.7	33.5	-107.3	3.2	9.6	58.3*	52.4*	48.6	76.8*	73.0*	9.8
CC(CC1CC(C)(C)OC1=O)=NNC(N)=S (stereo not drawn)	x	x	x	2.6	x	x	x	x	x	x	x
CN(C)c1ccc(-c2nc3ccccc3c(=O)[nH]2)cc1	i	88.3*	-14.4	-60.6	94.5*	98.5*	40.7	94.7*	100.0*	89.0*	4.7
Cc1ccc(C)c(NC(=O)c2ccc3ccccc3n2)c1	23.8	90.8*	1.8	3.4	97.0*	96.8*	81.8*	16.5	34.7	66.9*	16.5
COc1ccc(N2C(=O)C(CC(=O)O)SC2=NN=Cc2cccs2)cc1 (stereo not drawn)	x	x	x	9.6	x	x	x	x	x	x	x
Cc1cc(-c2csc(Nc3ccccn3)n2)ccc1F	12.2	58.9*	1.0	3.7	67.3*	75.5*	49.7	75.6*	91.9*	37.3	40.4
COc1ccc(/C(O)=C2/C(=O)C(=O)N(CCCN3CCOCC3)C2c2ccc(Cl)cc2)cc1 (stereo not drawn)	-40.6	x	2.1	x	x	x	x	x	x	x	x

Screening results deposited in PubChem BioAssay by several laboratories.
